For this test, the system named is Mycobacterium tuberculosis. Nature of the test: Antitubercular activity against Mycobacterium tuberculosis H37Rv assessed as drug level causing 90% growth inhibition after 7 days by microbroth dilution method. The following applies: for MIC: Mycobacterium tuberculosis, H37Rv, 168 h. It is filed as functional. Summed up: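 Two-fold serial dilutions in 7H9 broth with 10% albumin-dextrose complex and 0.05% (v/v) Tween80, in round-bottom microtiter plates, with final concentrations starting at 200 μg/mL. Equal volume of H37Rv broth inoculum added. Incubated aerobically at 37°C for 7 days and read visually. MIC taken as the lowest concentration inhibiting 90% of growth relative to the no-drug control.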

Structures are written as SMILES. Converted amounts (≈) assume the structure as drawn.

These results are taken from ChEMBL document CHEMBL1139419, “Quantitative structure-activity relationship studies on nitrofuranyl anti-tubercular agents” (2008).

For orientation: MIC means the smallest concentration in the dilution series that meets the test's criterion for growth inhibition. For `O=C(NCc1ccc(N2CCN(Cc3ccccc3)CC2)cc1)c1ccc([N+](=O)[O-])o1`, the “-logMIC” value was determined as 2.4296 and the MIC turned out to be 1.56 µg/mL (≈ 3.71 µM).
For `O=C(NCc1ccc(N2CCS(=O)(=O)CC2)cc1)c1ccc([N+](=O)[O-])o1` the same measures were 0.8801 and 50 µg/mL (≈ 132 µM).
For `O=C(NCc1ccc(N2CCCN(Cc3ccccc3)CC2)cc1)c1ccc([N+](=O)[O-])o1` the same measures were 3.0309 and 0.4 µg/mL (≈ 0.921 µM).
On the same counts, the results for `CC(C)(C)OC(=O)N1CCN(c2ccc(CNC(=O)c3ccc([N+](=O)[O-])o3)cn2)CC1` are 5.7318 and 0.0008 µg/mL (≈ 0.00185 µM).
Regarding `CCOC(=O)N1CCN(c2ccc(CNC(=O)c3ccc([N+](=O)[O-])o3)cc2)CC1`, the “-logMIC” value stood at 4.8123 and the MIC was found to be 0.0062 µg/mL (≈ 0.0154 µM).
On the same counts, the results for `O=C(NCc1ccco1)c1ccc([N+](=O)[O-])o1` are 1.5774 and 6.25 µg/mL (≈ 26.5 µM).
As to `CN1CCN(c2ccc3c(c2)CCN(C(=O)c2ccc([N+](=O)[O-])o2)C3)CC1`, the “-logMIC” value is reported as 3.8697 and the MIC worked out at 0.05 µg/mL (≈ 0.135 µM).
For the molecule `O=C(NCc1ccc(C(F)(F)F)cc1)c1ccc([N+](=O)[O-])o1`, the “-logMIC” value stood at 3.7983 and the MIC turned out to be 0.05 µg/mL (≈ 0.159 µM).
On the same counts, the results for `O=C(c1ccc([N+](=O)[O-])o1)N1CCC(Oc2ccc(OC(F)(F)F)cc2)CC1` are 5.6993 and 0.0008 µg/mL (≈ 0.002 µM).
For `NC1CCN(c2ccc(CNC(=O)c3ccc([N+](=O)[O-])o3)cc2)C1` (configuration not stated) the same measures were 2.6172 and 0.8 µg/mL (≈ 2.42 µM).
Take `COC(=O)NC(=O)c1ccc([N+](=O)[O-])o1`: the “-logMIC” value was 2.7286 and the MIC came out at 0.4 µg/mL (≈ 1.87 µM).
